Assay results: article PMC5260863 (Journal of medicinal chemistry, 2016)
Several values for one entry are separate records, joined by “and”; a condition that tells them apart may be missing. Equal values may be shown once. One block for each compound: values may come before it.

Key:
HEK293 lysate = HEK293 lysate inhibition assay; format: biochemical, human; conditions: read-out: IC50 HEK293, mean of at least three experiments ± SEM
MV4–11 cells [1] = assay: Western blot analysis of MV4–11 cells; format: cell-based, human; conditions: for AcHH3 and AcHH4 at varied doses: 6 hours
Summary of the method: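 Cells were seeded at 500k cells/mL in 6-well plates and pre-incubated 24 h. They were then exposed to test compound at 100 nM for 24 h, or at varied doses for 6 h. Pellets were lysed in RIPA (Tris, NaCl, EDTA, SDS, deoxycholate, Triton X-100), sonicated, spun 15 min at 4°C, then heated in β-mercaptoethanol/LDS at 90°C. Primary antibody ran overnight at 4°C. Bands were normalized to actin, n ≥ 2.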

HEK293 cells = assay: HEK293 EC50 analysis; format: cell-based, human; conditions: 48 hours of treatment
HeLa cells = assay: HeLa EC50 analysis; format: cell-based, human; conditions: 48 hours of treatment
MV4–11 cells [2] = assay: MV4–11 EC50 analysis; format: cell-based, human
[3] = ESI-LCMS glucuronidation assay; format: in vitro ADME, human; conditions: 12 hours at 37°C; for glucuronidation in human liver microsomes with UDP Glucuronic acid: alamethicin, ESI-LCMS
Summary of the method: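 Pooled mixed-gender human liver microsomes at 250 µg/mL in 100 mM Tris HCl, pH 7.5. Alamethicin 1 µg/mL and MgCl2 5 mM (final), rocked 15 min at 4°C for pore formation. Test compound (5 mM stock) added with UDPGA (50 mM stock) or water, rocked 12 h at 37°C. Quenched with water/acetonitrile/formic acid 47:50:3, centrifuged 15000g. Supernatant analysed by reversed-phase ESI-LCMS TIC.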

recombinant HDAC1 = recombinant HDAC1 (Homo sapiens, UniProt Q13547); assay: Recombinant HDAC Vmax study; format: biochemical
Chain of recombinant HDAC1 (Q13547 whole entry): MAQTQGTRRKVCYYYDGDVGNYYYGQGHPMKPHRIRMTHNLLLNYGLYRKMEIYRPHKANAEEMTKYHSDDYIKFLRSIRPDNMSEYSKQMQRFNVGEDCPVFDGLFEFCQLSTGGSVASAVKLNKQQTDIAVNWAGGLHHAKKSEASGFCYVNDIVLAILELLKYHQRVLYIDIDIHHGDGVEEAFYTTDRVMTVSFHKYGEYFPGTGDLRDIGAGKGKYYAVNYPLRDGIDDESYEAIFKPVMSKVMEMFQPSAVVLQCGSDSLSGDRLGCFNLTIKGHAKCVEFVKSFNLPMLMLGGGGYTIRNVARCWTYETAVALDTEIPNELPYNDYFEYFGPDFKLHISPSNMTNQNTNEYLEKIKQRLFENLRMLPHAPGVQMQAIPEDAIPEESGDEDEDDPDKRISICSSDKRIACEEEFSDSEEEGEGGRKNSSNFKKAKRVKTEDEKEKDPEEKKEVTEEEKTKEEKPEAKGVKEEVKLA

human PBMCs = assay: Human peripheral blood mononuclear cell analysis; format: cell-based
RPMI-8226 cells = assay: Cell viability, CellTiter-Blue; format: cell-based, human; conditions: even at mM concentrations
recombinant HDAC3 = recombinant HDAC3 (Homo sapiens, UniProt O15379); assay: Recombinant HDAC Vmax study; format: biochemical
Chain of recombinant HDAC3 (O15379 whole entry): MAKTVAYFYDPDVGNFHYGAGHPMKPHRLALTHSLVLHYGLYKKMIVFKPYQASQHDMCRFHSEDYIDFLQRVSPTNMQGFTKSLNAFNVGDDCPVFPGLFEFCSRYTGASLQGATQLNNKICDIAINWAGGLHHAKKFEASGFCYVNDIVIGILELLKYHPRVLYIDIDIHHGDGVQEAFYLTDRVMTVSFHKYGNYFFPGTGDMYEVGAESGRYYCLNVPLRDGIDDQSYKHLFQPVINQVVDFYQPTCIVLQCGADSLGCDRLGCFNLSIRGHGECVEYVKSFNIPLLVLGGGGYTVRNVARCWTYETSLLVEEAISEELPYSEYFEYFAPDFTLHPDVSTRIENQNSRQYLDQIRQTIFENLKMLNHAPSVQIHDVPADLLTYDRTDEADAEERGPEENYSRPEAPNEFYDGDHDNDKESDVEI
Chain of recombinant HDAC3 (Q9Y618 395-489 partner limits assumed): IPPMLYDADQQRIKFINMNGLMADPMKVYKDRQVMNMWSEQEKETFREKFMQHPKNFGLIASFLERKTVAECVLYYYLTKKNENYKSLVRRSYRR

SMILES: CCCCNNC(=O)c1ccc(OC)cc1 [1a, N’-butyl-4-methoxybenzohydrazide]
- IC50 (HEK293 lysate): 727 ± 10.8 nM

SMILES: CCCCNNC(=O)c1cc2ccccc2o1 [1b, N’-butylbenzofuran-2-carbohydrazide]
- IC50 (HEK293 lysate): 1690 ± 38 nM

SMILES: CCCCNNC(=O)c1ccc(Oc2ccccc2)cc1 [1c, N’-butyl-4-phenoxybenzohydrazide]
- IC50 (HEK293 lysate): 1690 ± 298 nM

SMILES: CCCCNNC(=O)c1cccnc1 [1d, N’-butylnicotinohydrazide]
- IC50 (HEK293 lysate): 4680 ± 909 nM

SMILES: CCCCNNC(=O)c1cccs1 [1f, N’-butylthiophene-2-carbohydrazide]
- IC50 (HEK293 lysate): 3460 ± 669 nM

SMILES: CCCCNNC(=O)c1ccco1 [1g, N’-butylfuran-2-carbohydrazide]
- IC50 (HEK293 lysate): > 10000 nM

SMILES: CCCCNNC(=O)CCc1ccccc1 [1h, N’-butyl-3-phenylpropanehydrazide]
- IC50 (HEK293 lysate): > 10000 nM

SMILES: CCCCNNC(=O)/C=C/c1ccccc1 [1i, N’-butylcinnamohydrazide]
- IC50 (HEK293 lysate): 1440 ± 86.1 nM

SMILES: CCCCNNC(=O)c1cccc2ccccc12 [1j, N’-butyl-1-napthohydrazide]
- IC50 (HEK293 lysate): > 10000 nM

SMILES: CCCCNNC(=O)c1ccc(CNC(=O)c2ccccc2)cc1 [1l, N-(4-(2-butylhydrazine-1-carbonyl)benzyl)benzamide]
- upregulation of Acetylated Histones H3 and H4 (AcHH3/AcHH4) (MV4–11 cells [1]; 100 nM, 24 hours): higher upregulation of Acetylated Histones H3 and H4 (AcHH3/AcHH4) than vorinostat and entinostat
- AcHH3 and AcHH4 at varied doses (MV4–11 cells [1]): dose-dependent increase in AcHH3 and AcHH4
- killing of HEK293 cells (HEK293 cells): Neither 11, 2d, nor 3b display effective killing of this solid tumor cell line
- killing of HeLa cells (HeLa cells): Neither 1l, 2d, nor 3b display effective killing of this solid tumor cell line

SMILES: C/C=C/CNNC(=O)c1ccc(CNC(=O)c2ccccc2)cc1 [2a, (E)-N-(4-(2-(but-2-en-1-yl)hydrazine-1-carbonyl)benzyl)benzamide]
- IC50 (HEK293 lysate): > 10000 nM

SMILES: CC(C)NNC(=O)c1ccc(CNC(=O)c2ccccc2)cc1 [2b, N-(4-(2-isopropylhydrazine-1-carbonyl)benzyl)benzamide]
- IC50 (HEK293 lysate): > 10000 nM

SMILES: CC/C=N/NC(=O)c1ccc(CNC(=O)c2ccccc2)cc1 [2c, (E)-N-(4-(2-propylidenehydrazine-1-carbonyl)benzyl)benzamide]
- IC50 (HEK293 lysate): > 10000 nM
- activity against MV4–11 cells (MV4–11 cells [2]; doses as high as 250 µM, negative control): no appreciable activity
- upregulation of Acetylated Histones H3 and H4 (AcHH3/AcHH4) (MV4–11 cells [1]; 100 nM, 24 hours): no appreciable ability to increase acetylation of histones H3 and H4

- mode of inhibition, HDAC1 (Lineweaver-Burke plot) (recombinant HDAC1): mixed inhibition
SMILES: CCCNNC(=O)c1ccc(CNC(=O)c2ccccc2)cc1 [2d, N-(4-(2-propylhydrazine-1-carbonyl)benzyl)benzamide]
- metabolites in human liver microsomes ([3]; with and without UDPGA, no NADPH added): Neither vessel contained any detectable metabolites other than parent compound
- upregulation of Acetylated Histones H3 and H4 (AcHH3/AcHH4) (MV4–11 cells [1]; 100 nM, 24 hours): higher upregulation of Acetylated Histones H3 and H4 (AcHH3/AcHH4) than vorinostat and entinostat
- AcHH3 and AcHH4 at varied doses (MV4–11 cells [1]): dose-dependent increase in AcHH3 and AcHH4
- killing of HEK293 cells (HEK293 cells): Neither 11, 2d, nor 3b display effective killing of this solid tumor cell line
- killing of HeLa cells (HeLa cells): Neither 1l, 2d, nor 3b display effective killing of this solid tumor cell line
- toxicity toward PBMCs compared to panobinostat (human PBMCs; 24 hours treatment): superior toxicity (less PBMC killing) than panobinostat
- less toxicity toward PBMCs than 3b (human PBMCs; vs 3b, until the high micromolar range): 10 fold and ~ 10 fold

SMILES: O=C(NCc1ccc(C(=O)NNCCC(F)(F)F)cc1)c1ccccc1 [2f, N-(4-(2-(3,3,3-trifluoropropyl)hydrazine-1-carbonyl)benzyl)benzamide]
- IC50 (HEK293 lysate): 1230 ± 136 nM

SMILES: O=C(NCc1ccc(C(=O)NNCC2CC2)cc1)c1ccccc1 [2g, N-(4-(2-(cyclopropylmethyl)hydrazine-1-carbonyl)benzyl)benzamide]
- IC50 (HEK293 lysate): 1620 ± 196 nM

SMILES: CCCCCCCNNC(=O)c1ccc(CNC(=O)c2ccccc2)cc1 [2h, N-(4-(2-heptylhydrazine-1-carbonyl)benzyl)benzamide]
- IC50 (HEK293 lysate): 2160 ± 896 nM

SMILES: CCCCCCCCNNC(=O)c1ccc(CNC(=O)c2ccccc2)cc1 [2i, N-(4-(2-octylhydrazine-1-carbonyl)benzyl)benzamide]
- IC50 (HEK293 lysate): > 10000 nM

SMILES: CCCCCCNNC(=O)c1ccc(CNC(=O)c2ccccc2)cc1 [2j, N-(4-(2-hexylhydrazine-1-carbonyl)benzyl)benzamide]
- IC50 (HEK293 lysate): 550 ± 134 nM

SMILES: CCCCCCCCCCNNC(=O)c1ccc(CNC(=O)c2ccccc2)cc1 [2k, N-(4-(2-decylhydrazine-1-carbonyl)benzyl)benzamide]
- IC50 (HEK293 lysate): > 10000 nM

SMILES: CCNNC(=O)c1ccc(CNC(=O)c2ccccc2)cc1 [2l, N-(4-(2-ethylhydrazine-1-carbonyl)benzyl)benzamide]
- IC50 (HEK293 lysate): 427 ± 110 nM

SMILES: O=C(NCc1ccc(C(=O)NNCC2CCC2)cc1)c1ccccc1 [2m, N-(4-(2-(cyclobutylmethyl)hydrazine-1-carbonyl)benzyl)benzamide]
- IC50 (HEK293 lysate): 1880 ± 212 nM

SMILES: CCNNC(=O)c1ccc(CNC(=O)/C=C/c2ccccc2)cc1 [3a, N-(4-(2-ethylhydrazine-1-carbonyl)benzyl)cinnamide]
- IC50 (HEK293 lysate): 171 ± 34.2 nM

- decrease in EC50 in MV4–11 cells compared to 2d (MV4–11 cells [2]; vs 2d): ~2.5 fold
- glucuronidation in human liver microsomes with UDP Glucuronic acid [3]: not readily glucuronidated
SMILES: CCCNNC(=O)c1ccc(CNC(=O)/C=C/c2ccccc2)cc1 [3b, N-(4-(2-propylhydrazine-1-carbonyl)benzyl)cinnamamide]
- kill curve against RPMI-8226 (RPMI-8226 cells): incomplete kill curves
- upregulation of Acetylated Histones H3 and H4 (AcHH3/AcHH4) (MV4–11 cells [1]; 100 nM, 24 hours): higher upregulation of Acetylated Histones H3 and H4 (AcHH3/AcHH4) than vorinostat and entinostat
- AcHH3 and AcHH4 at varied doses (MV4–11 cells [1]): dose-dependent increase in AcHH3 and AcHH4
- killing of HEK293 cells (HEK293 cells): Neither 11, 2d, nor 3b display effective killing of this solid tumor cell line
- killing of HeLa cells (HeLa cells): Neither 1l, 2d, nor 3b display effective killing of this solid tumor cell line
- toxicity toward PBMCs compared to panobinostat (human PBMCs; 24 hours treatment): superior toxicity (less PBMC killing) than panobinostat

SMILES: CCCCCNNC(=O)c1ccc(CNC(=O)/C=C/c2ccccc2)cc1 [3d, N-(4-(2-pentylhydrazine-1-carbonyl)benzyl)cinnamide]
- IC50 (HEK293 lysate): 691 ± 54.7 nM

SMILES: CCCCCCNNC(=O)c1ccc(CNC(=O)/C=C/c2ccccc2)cc1 [3e, N-(4-(2-hexylhydrazine-1-carbonyl)benzyl)cinnamamide]
- IC50 (HEK293 lysate): 1720 ± 139 nM

SMILES: Cc1[nH]c2ccccc2c1CCNCc1ccc(/C=C/C(=O)NO)cc1 [Panobinostat, panobinostat, reference compound]
- Acetylated Tubulin (AcTub) levels (MV4–11 cells [1]; 100 nM, 24 hours, marker of HDAC6 inhibition): the only inhibitor to raise Acetylated Tubulin (AcTub) levels at this concentration
- concentration at which toxicity toward PBMCs is displayed (human PBMCs; 24 hours treatment): 10 nM

SMILES: O=C(CCCCCCC(=O)Nc1ccccc1)NO [vorinostat, reference compound]
- glucuronidation in human liver microsomes with UDP Glucuronic acid [3]: presence of the o-glucuronidated metabolite
- mode of inhibition, HDAC1 (Lineweaver-Burke plot) (recombinant HDAC1): competitive inhibition
- mode of inhibition, HDAC3 (Lineweaver-Burke plot) (recombinant HDAC3): competitive inhibition
